Calls of active or inactive are those of the source. The rule behind the calls is not given here.

In general, inhibition refers to the drop in the measured response relative to a control, in per cent. A word on the IC50: it is the point on the concentration scale where inhibition reaches its midpoint. What is called Ki is the dissociation constant of the complex between target and ligand, obtained from inhibition or displacement.

The target of data set [1] is T1, BCRP (ABCG2) (Homo sapiens, UniProt Q9UNQ0).
T1 sequence (Q9UNQ0 whole entry): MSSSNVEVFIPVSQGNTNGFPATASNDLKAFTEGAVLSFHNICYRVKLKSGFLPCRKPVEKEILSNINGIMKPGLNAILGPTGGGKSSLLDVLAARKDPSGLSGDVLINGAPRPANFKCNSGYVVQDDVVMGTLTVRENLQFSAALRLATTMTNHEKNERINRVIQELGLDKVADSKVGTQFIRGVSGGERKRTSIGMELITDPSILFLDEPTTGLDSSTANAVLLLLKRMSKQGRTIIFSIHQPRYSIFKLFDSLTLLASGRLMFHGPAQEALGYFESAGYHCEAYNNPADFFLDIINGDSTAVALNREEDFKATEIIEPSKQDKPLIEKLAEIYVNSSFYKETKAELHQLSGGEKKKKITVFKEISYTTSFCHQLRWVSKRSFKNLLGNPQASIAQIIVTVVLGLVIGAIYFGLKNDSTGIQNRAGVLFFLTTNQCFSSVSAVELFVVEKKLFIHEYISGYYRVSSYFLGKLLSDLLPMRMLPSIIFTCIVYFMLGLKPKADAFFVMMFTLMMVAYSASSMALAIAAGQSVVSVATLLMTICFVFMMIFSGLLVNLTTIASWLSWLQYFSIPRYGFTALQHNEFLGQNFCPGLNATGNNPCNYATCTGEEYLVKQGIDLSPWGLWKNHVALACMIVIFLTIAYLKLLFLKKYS
Briefly: Inhibition of BCRP (unknown origin) expressed in mouse NIH/3T3 cells assessed as inhibition of mitoxatrone efflux at 10 uM after 1 hr by FACS analysis. It counts as cell-based, NIH3T3. The conditions noted are these: NIH/3T3 cells expressing BCRP, probe mitoxantrone (printed: mitoxatrone). Background: In flow cytometry, cells or beads pass a laser one at a time.

The target of data set [2] is T1, BCRP (ABCG2). Briefly: Inhibition of BCRP (unknown origin) expressed in mouse NIH/3T3 cells assessed as inhibition of mitoxatrone efflux at 2 uM after 1 hr by FACS analysis. As to conditions: NIH/3T3 cells expressing BCRP, probe mitoxantrone (printed: mitoxatrone). It counts as cell-based, NIH3T3.
Data set [3] concerns the target T2, MDR1 (ABCB1, P-gp) (Homo sapiens, UniProt P08183). Briefly: Inhibition of MDR1 (unknown origin) expressed in mouse NIH/3T3 cells assessed as inhibition of mitoxatrone efflux at 10 uM after 1 hr by FACS analysis. It is filed as cell-based, NIH3T3. As to conditions: NIH/3T3 cells expressing MDR1, probe mitoxantrone (printed: mitoxatrone).
The target of data set [4] is T2, MDR1 (ABCB1, P-gp). Briefly: Inhibition of MDR1 (unknown origin) expressed in mouse NIH/3T3 cells assessed as inhibition of mitoxatrone efflux at 2 uM after 1 hr by FACS analysis. As to conditions: NIH/3T3 cells expressing MDR1, probe mitoxantrone (printed: mitoxatrone). It is filed as cell-based.
Data set [5] in a line: Cytotoxicity against mouse NIH/3T3 cells expressing pgp assessed as cell survival at >30 to 50 uM after 72 hrs by MTT assay. It is filed as ADME, cell-based, NIH3T3. The conditions noted are these: NIH/3T3 cells expressing P-gp. For orientation: Formazan colour is commonly taken as a measure of viable cells.
The target of data set [6] is T3, Protease (Human immunodeficiency virus 1, UniProt Q9YQ12). Briefly: Inhibition of HIV-1 recombinant protease using DABCYL-GABA-Ser-Asn-Tyr-Pro-Ile-Val-Gln-EDANS as substrate incubated for 30 mins prior to substrate addition by Dixon plot analysis.
Data set [7] concerns the target T3, Protease. Briefly: Inhibition of HIV-1 recombinant protease using DABCYL-GABA-Ser-Asn-Tyr-Pro-Ile-Val-Gln-EDANS as substrate incubated for 30 mins prior to substrate addition by Hanes plot analysis.
The target of data set [8] is T3, Protease. Briefly: Inhibition of HIV-1 recombinant protease using DABCYL-GABA-Ser-Asn-Tyr-Pro-Ile-Val-Gln-EDANS as substrate incubated for 30 mins prior to substrate addition by Lineweaver-Burk plot analysis.
Data set [9] addresses Protease (Human immunodeficiency virus 1) (UniProt Q9YQ12). Put plainly: Inhibition of HIV-1 protease in human T cells assessed as increase in eGFP expression at >20 uM after 24 hrs by flow cytometry. It is filed as cell-based. The conditions noted are these: T-cell. In short, it runs like this: (§1)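 SupT1 T cells carry an HIV-1 protease–Gal4 fusion under a tetracycline-inducible promoter and a Gal4-responsive eGFP reporter. They were kept in RPMI 1640 with 10% FBS and 1% penicillin/streptomycin at 37 °C in 5% CO₂. Cells were grown 24 h with 1–100 µM compound, with indinavir (0.0001–10 µM) as reference, then induced with […] doxycycline. eGFP was read 48 h later by flow cytometry (ex 488/em 530 nm).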

A short description of data set [10]: Cytotoxicity against human HEK293 cells assessed as cell survival after 72 hrs by MTT assay.
The nature of data set [11]: Cytotoxicity against mouse NIH/3T3 cells assessed as cell survival after 72 hrs by MTT assay.
Data set [12] is described as follows: Cytotoxicity against human HEK293 cells expressing BCRP assessed as cell survival after 72 hrs by MTT assay.
The target of data set [13] is Protease (Human immunodeficiency virus 1) (UniProt Q9YQ12). Briefly: Inhibition of HIV-1 protease in human T cells assessed as increase in eGFP expression at 1 to 100 uM after 24 hrs by flow cytometry. It is filed as cell-based. The conditions noted are these: T-cell. An outline of the steps:
as §1

The test system of data set [14] is HEK293. Put plainly: Cytotoxicity against human HEK293 cells assessed as cell survival after 72 hrs by MTT assay. It counts as cell-based. As to conditions: hek293, 72 h. An outline of the steps:
(§2)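 HEK293 cells stably transfected with BCRP, or with empty vector (HEK293-pcDNA3) as parental control, kept in high-glucose DMEM with 10% FBS, 1% penicillin/streptomycin and 0.75 mg/mL G418, at 37 °C in humidified 5% CO₂. Cells were exposed for 72 h to increasing compound concentrations, and survival was read by MTT colorimetric assay. IC50 is the mean ± sd of at least three independent experiments.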

For data set [15], the system named is HEK293. Briefly: Cytotoxicity against human HEK293 cells expressing BCRP assessed as cell survival after 72 hrs by MTT assay. It counts as ADME, cell-based. The conditions noted are these: hek293, 72 h. An outline of the steps: as §2
The nature of data set [16]: Cytotoxicity against mouse NIH/3T3 cells assessed as cell survival after 72 hrs by MTT assay. It is filed as cell-based, NIH3T3.
Data set [17] has as its system NIH3T3. Put plainly: (§3) Cytotoxicity against mouse NIH/3T3 cells expressing pgp assessed as cell survival after 72 hrs by MTT assay. It is filed as ADME, cell-based. As to conditions: nih3t3, 72 h.
Data set [18] addresses Protease (Human immunodeficiency virus 1) (UniProt Q9YQ12). Briefly: Inhibition of HIV-1 protease in human T cells assessed as increase in eGFP expression at 0.1 uM after 24 hrs by flow cytometry. It counts as cell-based. The conditions noted are these: T-cell.
The nature of data set [19]: Cytotoxicity against human HEK293 cells assessed as cell survival after 72 hrs by MTT assay. This is another data set of the same source.
The nature of data set [20]: Cytotoxicity against mouse NIH/3T3 cells assessed as cell survival after 72 hrs by MTT assay. This is another data set of the same source.
Data set [21] in a line: Cytotoxicity against human HEK293 cells expressing BCRP assessed as cell survival after 72 hrs by MTT assay. This is another data set of the same source.
A short description of data set [22]: Cytotoxicity against mouse NIH/3T3 cells expressing pgp assessed as cell survival after 72 hrs by MTT assay. The conditions noted are these: NIH/3T3 cells expressing P-gp.
Data set [23] is described as follows: as §3. As to conditions: NIH/3T3 cells expressing P-gp. It counts as ADME, cell-based, NIH3T3.

T2 sequence (P08183 whole entry): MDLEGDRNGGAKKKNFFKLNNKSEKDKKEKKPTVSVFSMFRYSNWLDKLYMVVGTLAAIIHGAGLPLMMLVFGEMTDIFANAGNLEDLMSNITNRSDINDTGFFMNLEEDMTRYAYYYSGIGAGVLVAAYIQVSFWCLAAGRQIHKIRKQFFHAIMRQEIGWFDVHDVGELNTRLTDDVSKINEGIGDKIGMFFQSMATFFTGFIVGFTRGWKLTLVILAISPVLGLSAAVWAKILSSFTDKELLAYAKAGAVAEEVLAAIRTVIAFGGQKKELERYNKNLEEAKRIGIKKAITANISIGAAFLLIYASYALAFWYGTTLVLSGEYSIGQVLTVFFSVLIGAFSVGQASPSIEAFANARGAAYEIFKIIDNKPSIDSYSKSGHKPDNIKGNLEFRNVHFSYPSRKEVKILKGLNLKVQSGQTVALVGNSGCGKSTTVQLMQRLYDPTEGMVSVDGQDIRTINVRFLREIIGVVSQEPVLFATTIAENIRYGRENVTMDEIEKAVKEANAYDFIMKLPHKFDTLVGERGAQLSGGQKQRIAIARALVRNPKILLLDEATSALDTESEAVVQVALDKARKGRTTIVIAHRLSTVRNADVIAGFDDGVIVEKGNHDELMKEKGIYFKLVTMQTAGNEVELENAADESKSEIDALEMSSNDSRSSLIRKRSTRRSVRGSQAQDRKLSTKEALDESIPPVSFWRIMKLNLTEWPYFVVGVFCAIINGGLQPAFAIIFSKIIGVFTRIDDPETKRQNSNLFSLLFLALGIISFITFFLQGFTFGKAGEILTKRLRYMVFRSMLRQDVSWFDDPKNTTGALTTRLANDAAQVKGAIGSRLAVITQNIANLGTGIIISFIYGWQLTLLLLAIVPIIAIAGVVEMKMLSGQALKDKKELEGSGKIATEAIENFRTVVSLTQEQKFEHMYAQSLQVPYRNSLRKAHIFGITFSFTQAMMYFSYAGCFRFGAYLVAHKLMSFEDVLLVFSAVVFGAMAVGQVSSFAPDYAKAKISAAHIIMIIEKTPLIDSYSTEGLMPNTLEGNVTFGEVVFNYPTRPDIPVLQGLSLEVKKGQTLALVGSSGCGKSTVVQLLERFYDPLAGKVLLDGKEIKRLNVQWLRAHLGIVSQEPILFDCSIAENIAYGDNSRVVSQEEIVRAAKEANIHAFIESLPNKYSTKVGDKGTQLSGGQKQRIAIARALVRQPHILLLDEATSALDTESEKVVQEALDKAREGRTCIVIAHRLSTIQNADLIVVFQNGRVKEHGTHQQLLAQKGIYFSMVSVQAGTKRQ
T3 sequence (Q9YQ12 whole entry): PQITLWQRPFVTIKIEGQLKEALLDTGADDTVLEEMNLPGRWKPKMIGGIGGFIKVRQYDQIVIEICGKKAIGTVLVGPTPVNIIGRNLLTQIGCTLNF
Chain of Protease (Human immunodeficiency virus 1) (Q9YQ12 as listed by the source): as the sequence (Q9YQ12 whole entry) above

For the molecule `O=C[C@H](Cc1ccccc1)NC(=O)N(Cc1ccccc1)N1CCCCC1`, the inhibition at 1 h, 10 µM was 0.3% in data set [1] and 6.4% in data set [3]. For the same molecule, the inhibition at 1 h, 2 µM amounted to 0.2% in data set [2] and 5.5% in data set [4]. In addition, the IC50 at 72 h in data set [5] is 48.6 µM; in [10], 37.6 µM; in data set [11], 42.6 µM; in data set [12], 34.8 µM. For the same molecule, the values for the Ki in [6], in data set [7] and in [8] were 292 µM, 257 µM and 172 µM, respectively. For the same molecule, the inhibition entry in data set [9] is “Active”.
For `O=C[C@H](Cc1ccc(O)cc1)NC(=O)N(Cc1ccccc1)N1CCCCC1`, the figures for the inhibition at 1 h, 10 µM in data set [1] and in data set [3] were 2.5% and 3%, respectively. The results for the inhibition at 1 h, 2 µM in data set [2] and in [4] were 0.9% and 1.1%, respectively. The IC50 at 72 h worked out at 71.2 µM in [5], 52.4 µM in data set [10], 58.6 µM in [11] and 47.9 µM in data set [12]. In addition, the Ki in data set [6] was 306 µM; in data set [7] it was 342 µM; in data set [8], 395 µM. In addition, in [13], the inhibition entry is “inactive”.
As for `O=C[C@H](Cc1ccccc1)NC(=O)N(Cc1ccccc1)N1CCOCC1`, the values for the inhibition at 1 h, 10 µM in data set [1] and in data set [3] were 3.3% and 11.5%, respectively. The figures for the inhibition at 1 h, 2 µM in data set [2] and in data set [4] were 0.2% and 7.1%, respectively. Moreover, the Activity result in [14], in data set [15] and in data set [17] was “Not Active” in each case. For the same molecule, the IC50 at 72 h in data set [16] amounted to 79.8 µM. In addition, the Ki was 996 µM in [6], 366 µM in [7] and 317 µM in data set [8]. Moreover, the inhibition result in data set [13] was “inactive”.
Consider `COc1cc2c(cc1OC)CN(CCc1ccc(NC(=O)c3cccc4c(=O)c5cccc(OC)c5[nH]c34)cc1)CC2`, for which the inhibition at 1 h, 2 µM in data set [4] stood at 110%.
For `CC(C)(C)NC(=O)[C@@H]1CN(Cc2cccnc2)CCN1C[C@@H](O)C[C@@H](Cc1ccccc1)C(=O)N[C@H]1c2ccccc2C[C@H]1O`, the inhibition entry in data set [18] is “Active”.
On to `O=C[C@H](Cc1ccccc1)N(Cc1ccccc1)C(=O)N(Cc1ccccc1)N1CCCCC1`, for which the inhibition at 1 h, 10 µM was 8.8% in data set [1] and 15% in [3]. Besides, the inhibition at 1 h, 2 µM in [2] and in data set [4] was 1.8% throughout. Further, the Ki in [6] amounted to 993 µM; in [7] it was 1120 µM; in [8], 463 µM. The inhibition entry in data set [13] is “inactive”. Further, the IC50 at 72 h was 17.6 µM in [19], 11.2 µM in data set [20], 12.8 µM in [21] and 12.8 µM in data set [22].
In the case of `CN(C)N(Cc1ccccc1)C(=O)N[C@H](C=O)Cc1ccccc1`, the inhibition at 1 h, 10 µM in data set [1] and in data set [3] was 8.1% throughout. Also, the inhibition at 1 h, 2 µM was 0.2% in data set [2] and 2.3% in data set [4]. Moreover, the IC50 at 72 h was determined as 100 µM in [5], 56.3 µM in data set [10], 68.8 µM in [11] and 57.2 µM in [12]. In addition, the Ki amounted to 492 µM in data set [6], 406 µM in data set [7] and 528 µM in data set [8]. In addition, the inhibition result in [13] was “inactive”.
Take `O=C[C@H](Cc1ccccc1)NC(=O)N(Cc1cccc(O)c1)N1CCCCC1`: the values for the inhibition at 1 h, 10 µM in [1] and in data set [3] were 8.4% and 4.8%, respectively. Moreover, the inhibition at 1 h, 2 µM was found to be 2.5% in data set [2] and 4.6% in [4]. In addition, the IC50 at 72 h is 43.5 µM in data set [5], 35.3 µM in data set [10], 42.1 µM in [11] and 23.1 µM in data set [12]. Moreover, the values for the Ki in [6], in data set [7] and in [8] were 144 µM, 242 µM and 272 µM, respectively. Besides, the inhibition entry in data set [9] was “Active”.
With `CC(C)(C)NC(=O)[C@@H]1C[C@@H]2CCCC[C@@H]2CN1C[C@@H](O)[C@H](Cc1ccccc1)NC(=O)[C@H](CC(N)=O)NC(=O)c1ccc2ccccc2n1`, the Activity result in data set [14] and in data set [15] was “Not Active” throughout. Besides, the IC50 at 72 h in data set [16] came out at 37 µM; in [23] it was 49 µM.
With `COc1cccc(CN(C(=O)N[C@H](C=O)Cc2ccccc2)N2CCCCC2)c1`, the inhibition at 1 h, 10 µM in data set [1] worked out at 8.1%; in data set [3] it was 22.7%. Also, the values for the inhibition at 1 h, 2 µM in data set [2] and in [4] were 0.9% and 7.7%, respectively. For the same molecule, the IC50 at 72 h is 46.8 µM in data set [5], 42.6 µM in data set [10], 39.4 µM in data set [11] and 37.2 µM in data set [12]. Moreover, the values for the Ki in [6], in data set [7] and in [8] were 334 µM, 410 µM and 320 µM, respectively. Further, the inhibition entry in [9] is “Active”.

The record behind these values is ChEMBL document CHEMBL3112583, “Modular construction of quaternary hemiaminal-based inhibitor candidates and their in cellulo assessment with HIV-1 protease” (Bioorg Med Chem, 2013).
